Results published in PMC4589150 (Nature chemical biology, 2015).
Non-standard residues stand in square brackets, D forms with d. Residues, ends and D or L forms follow the SMILES beside them. No end group written: not given here. pS = N[C@@H](COP(=O)(O)O)C(=O)O

Experiments:
[1] = target: histone H4 methylated K20 (Homo sapiens) (UniProt P62805); settings: cited from earlier work
[2] = target: T1, fluorescein-SQEY-OH; test: fluorescence polarisation
T1 sequence (peptide, fluorescein on the N-terminus; free C-terminal carboxylate): SQEY

[3] = target: fluorescein-phospho-SQEY-OH; test: fluorescence polarisation
[4] = target: 53BP1-BRCT (Homo sapiens, UniProt Q12888); test: Fluorescence anisotropy competition binding against fluorescein-pSQEY-OH
Method in brief: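 Untagged 53BP1 tandem BRCT (6 μM; GST removed by PreScission, anion-exchange purified) with fluorescein-phospho-SQEY peptide (50 nM) and graded unlabelled competitor peptide. Buffer: 50 mM HEPES pH 7.5, 150 mM NaCl, 1 mM DTT. Anisotropy read after equilibration. IC50 from four-parameter sigmoidal fit. Ki from IC50 using bound/total ligand, receptor and direct-binding Kd.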

[5] = target: GST-53BP1 residues 1702-1972 (BRCT domains fragment) (Homo sapiens, UniProt Q12888); assay type: binding
Method in brief: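 GST-53BP1 (residues 1702-1972; E. coli-expressed, glutathione-affinity purified, dialysed), 200 nM, with probe 1 or probe 2 (5 μM), or with probe 1 plus γH2AX peptide (100 μM). Incubation 20 min on ice, then 365 nm UV for 15 min on ice. Cross-linking read by streptavidin Western blot. Two independent experiments.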

[6] = tested on: MDC1; test: CLASPI 'selectivity filter' SILAC proteomics in HeLa lysate; assay type: binding; settings: probes 5 μM, nocodazole-arrested HeLa lysate, SILAC LC-MS/MS
Method in brief: (§1)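 Heavy (13C615N4-Arg 22 mg/L, 13C615N2-Lys 50 mg/L) or light SILAC-labelled HeLa S3 cells, nocodazole-arrested, lysed by cryogenic grinding. Lysates photo-cross-linked with γH2AX probe 1 or H2AX probe 2 (5 μM), combined, streptavidin-captured (0.5% SDS, 90 min RT), washed, dithionite-eluted. SDS-PAGE, in-gel trypsin digestion, LC-MS/MS on LTQ-Orbitrap, SILAC ratio quantitation. Forward and reverse label-swap runs.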

[7] = tested on: 53BP1; test: as above; assay type: binding; settings: probes 5 μM, nocodazole-arrested HeLa lysate, SILAC LC-MS/MS
Method in brief: as §1

[8] = tested on: POLG; test: as above; assay type: binding; settings: probes 5 μM, nocodazole-arrested HeLa lysate, SILAC LC-MS/MS
Method in brief: as §1

[9] = tested on: SIRT1; test: as above; assay type: binding; settings: probes 5 μM, nocodazole-arrested HeLa lysate, SILAC LC-MS/MS
Method in brief: as §1

[10] = tested on: MCM2; test: as above; assay type: binding; settings: probes 5 μM, nocodazole-arrested HeLa lysate, SILAC LC-MS/MS
Method in brief: as §1

[11] = target: T2, MDC1-BRCT (Homo sapiens, UniProt Q14676); assay type: binding
T2 sequence (Q14676 1883-2089): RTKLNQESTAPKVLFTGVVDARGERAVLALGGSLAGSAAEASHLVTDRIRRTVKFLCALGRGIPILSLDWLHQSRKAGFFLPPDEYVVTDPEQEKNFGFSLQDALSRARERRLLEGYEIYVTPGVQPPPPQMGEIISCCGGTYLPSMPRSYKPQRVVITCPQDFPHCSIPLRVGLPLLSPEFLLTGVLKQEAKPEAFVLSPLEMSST
Method in brief: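 E. coli-expressed, glutathione-affinity-purified MDC1-BRCT (200 nM) with biotinylated probe 1 (1 μM) and graded γH2AX competitor peptide (Ac-KKATQApSQEY-OH). Incubation 20 min on ice, then 365 nm UV for 15 min on ice. Cross-linked complexes detected by Western blot with streptavidin-based detection. Mean ± s.d., n=3.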

[12] = target: 53BP1-BRCT (53BP1 tandem BRCT domains, residues 1702-1972), untagged (human) (UniProt Q12888); test: fluorescence polarisation
Chain of 53BP1-BRCT (53BP1 tandem BRCT domains, residues 1702-1972), untagged (human) (Q12888 1702-1972): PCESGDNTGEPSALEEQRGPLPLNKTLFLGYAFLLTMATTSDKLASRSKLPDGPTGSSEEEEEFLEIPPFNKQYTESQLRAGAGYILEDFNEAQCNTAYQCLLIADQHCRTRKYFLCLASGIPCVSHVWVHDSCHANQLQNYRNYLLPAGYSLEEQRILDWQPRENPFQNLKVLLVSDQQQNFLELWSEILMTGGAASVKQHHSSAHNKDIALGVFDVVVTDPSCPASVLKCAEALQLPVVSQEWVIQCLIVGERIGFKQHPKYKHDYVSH

Chain of GST-53BP1 residues 1702-1972 (BRCT domains fragment) (Q12888 1702-1972): as above
Chain of 53BP1-BRCT (53BP1 tandem BRCT domains, residues 1702-1972), untagged (Q12888 1702-1972): as above
Chain of 53BP1-BRCT (Q12888 1702-1972): as above

53BP1 tandem Tudor (from UniProt Q12888)
Kd [1]: 20 µM

53BP1-BRCT (53BP1 tandem BRCT domains, residues 1702-1972), untagged (from UniProt Q12888 1702-1972) (domain or fragment)
percent of peptide bound at 50 μM 53BP1-BRCT [2]: 10%
Kd [3]: 2.7 µM

53BP1-BRCT K1814M (from UniProt Q12888 1702-1972) (domain or fragment)
Kd [3]: > 70 µM

53BP1-BRCT R1811Q (from UniProt Q12888 1702-1972) (domain or fragment)
Kd [3]: 35 µM

NC(=O)CC[C@H](NC(=O)[C@@H](N)COP(=O)(O)O)C(=O)N[C@@H](CCC(=O)O)C(=O)N[C@@H](Cc1ccc(O)cc1)C(N)=O [pSQEY-NH2] (H-[pS]QEY-NH2)
Ki [4]: 25 ± 0.58 µM

NC(=O)CC[C@H](NC(=O)[C@@H](N)COP(=O)(O)O)C(=O)N[C@@H](CCC(=O)O)C(=O)N[C@@H](Cc1ccc(O)cc1)C(=O)O [pSQEY-OH] (H-[pS]QEY-OH)
Ki [4]: 7.5 ± 1.1 µM

CC(=O)N[C@@H](Cc1cn(CCc2ccc(O)c(N=Nc3ccc(C(=O)NCCOCCOCCOCCOCCNC(=O)CCCC[C@@H]4SC[C@@H]5NC(=O)N[C@@H]54)cc3)c2)nn1)C(=O)N[C@@H](CCCCN)C(=O)N[C@@H](CCCCN)C(=O)N[C@@H](C)C(=O)N[C@@H](Cc1ccc(C(=O)c2ccccc2)cc1)C(=O)N[C@@H](CCC(N)=O)C(=O)N[C@@H](C)C(=O)N[C@@H](COP(=O)(O)O)C(=O)N[C@@H](CCC(N)=O)C(=O)N[C@@H](CCC(=O)O)C(=O)N[C@@H](Cc1ccc(O)cc1)C(=O)O [probe 1]
photo-cross-linking to BRCT domains fragment (in words) ([5]; probe 5 μM, streptavidin Western blot, representative of 2 experiments): robust cross-linking
enrichment ratio of MDC1, probe 1 relative to probe 2 [6]: 3.9
enrichment ratio of 53BP1, probe 1 relative to probe 2 [7]: 4.9
enrichment ratio of POLG, probe 1 relative to probe 2 [8]: 2.5–3.5
enrichment ratio of SIRT1, probe 1 relative to probe 2 [9]: 2.5–3.5
enrichment ratio of MCM2, probe 1 relative to probe 2 [10]: 2.5–3.5

CC(=O)N[C@@H](CCCCN)C(=O)N[C@@H](CCCCN)C(=O)N[C@@H](C)C(=O)N[C@H](C(=O)N[C@@H](CCC(N)=O)C(=O)N[C@@H](C)C(=O)N[C@@H](COP(=O)(O)O)C(=O)N[C@@H](CCC(N)=O)C(=O)N[C@@H](CCC(=O)O)C(=O)N[C@@H](Cc1ccc(O)cc1)C(=O)O)[C@@H](C)O [γH2AX peptide, Ac-KKATQApSQEY-OH, reference compound] (Ac-KKATQA[pS]QEY-OH)
IC50 [11]: 4.4 ± 1.6 µM
Kd [5]: < 100 µM

[pS]QEY-NH2 [phospho-SQEY-NH2]
Ki [12]: 25 µM

[pS]QEY-OH [unlabeled phospho-SQEY-OH tetrapeptide]
Ki [12]: 7.5 µM

[pS]PTF-OH [phospho-SPTF-OH]
Ki [12]: 46 µM
